Results: ChEMBL document CHEMBL5661974, “Pharmacologic characterization of a potent inhibitor of class I phosphatidylinositide 3-kinases” (Cancer Res, 2007)
The source made the active and inactive calls. The calls are words filed in the database; no cut-off is given here.

Tests used:
[1] = tested on: OVCAR-3; test: Antitumor activity against human OVCAR-3 cells xenografted female Ncr model assessed as T/C at 15 mg/kg, ip administered daily for 15 days relative to control; assay type: functional; details: time 15 day
[2] = Tmax in BALB/C mouse plasma at 2.5 mg/kg, iv by LC-MS/MS analysis; assay type: ADME, organism-based
How it was run: (§1)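 Female BALB/c mice, 6–8 weeks old, given 2.5 mg/kg i.v. in 10% DMSO, 0.5% Tween 20 in saline. Plasma came from serial bleeds; tissues were homogenized in 2 or 3 volumes PBS. Samples were methanol-precipitated with an analogue internal standard, then LC-MS/MS by multiple reaction monitoring against an 8-point external calibration of 2–20,000 nmol/L. Parameters came from WinNonlin noncompartmental analysis, model 201 for plasma and model 200 for tissues.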

[3] = AUClast in BALB/C mouse plasma at 2.5 mg/kg, iv by LC-MS/MS analysis; assay type: ADME, organism-based; how it was run: as §1
[4] = tested on: U-87 MG; test: Inhibition of cell migration in human U-87MG cells at 50 nmol/L incubated for 16 to 24 hrs by transwell assay relative to control; assay type: functional, U-87MG ATCC; details: time 16-24 hrs
[5] = Volume of distribution in BALB/C mouse plasma at 50 mg/kg, ip by LC-MS/MS analysis; assay type: ADME, organism-based; details: in vivo
How it was run: (§2)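 Female BALB/c mice, 6–8 weeks old, dosed i.p. at 50 mg/kg in 20% […] β-cyclodextrin in saline, 0.1 mL/10 g. Serial blood samples; plasma was methanol-precipitated with an analogue internal standard. LC-MS/MS multiple reaction monitoring, external calibration 2–20,000 nmol/L. Noncompartmental analysis, model 200.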

[6] = tested on: HCT-116; test: Antiproliferative activity against human HCT-116 cells harboring PI3KCA mutant assessed as cell growth inhibition incubated for 96 hrs by SRB assay; assay type: functional
[7] = tested on: PC-3; test: Antitumor activity against PTEN null human PC-3 cells xenografted male Ncr model assessed as T/C at 30 mg/kg, ip administered once a daily for 14 days relative to control; assay type: functional; details: time 14 day
[8] = Clearance in BALB/C mouse plasma at 2.5 mg/kg, iv by LC-MS/MS analysis; assay type: ADME, organism-based; how it was run: as §1
[9] = tested on: IGROV-1; test: Antitumor activity against PIK3CA mutant human IGROV-1 cells xenografted female Ncr model assessed as T/C at 70 mg/kg, ip administered once a daily for 14 days relative to control; assay type: functional; details: time 14 day
[10] = tested on: OVCAR-3; details: Homo sapiens, dose 100.0 mg/kg, route ip
[11] = tested on: MDA-MB-435; test: Antitumor activity against ERB-B2 overexpressing human MDA-MB-435 cells xenografted female Ncr model assessed as T/C at 30 mg/kg, ip administered once a daily for 14 days relative to control; assay type: functional; details: time 14 day
[12] = Inhibition of recombinant human PI3K in cricetulus griseus CHO cells expressing GFP-tagged AKT2 assessed as translocation to the plasma membrane following IGF-1 stimulation by fluorescence assay
How it was run: (§3)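 CHO cells expressing GFP-tagged AKT1, AKT2, AKT3 or PDK1, held in 0.05% serum with 0.1% BSA and stimulated with 100 nmol/L IGF-1. Plasma-membrane translocation was read by automated fluorescence imaging, with IC50 from concentration-response curves; Z' above 0.5.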

[13] = AUClast in BALB/C mouse kidney at 2.5 mg/kg, iv by LC-MS/MS analysis; assay type: ADME, organism-based; how it was run: as §1
[14] = tested on: U-87 MG; test: Antitumor activity against PTEN null human U-87MG cells xenografted female Ncr model assessed as T/C at 40 mg/kg, ip administered once a daily for 14 days relative to control; assay type: functional, U-87MG ATCC; details: time 14 day
[15] = tested on: MDA-MB-435; test: Antiproliferative activity against human MDA-MB-435 cells harboring AKT assessed as cell growth inhibition incubated for 96 hrs by SRB assay; assay type: functional
[16] = Drug metabolism in human microsomes incubated for 30 mins by LC-MS/MS analysis; assay type: ADME, Microsome; details: read-out: Drug metabolism
How it was run: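 Mouse or human microsomes incubated 30 min with inhibitor at 1 or 10 μmol/L. Metabolite detection by LC-MS/MS on an ion trap, with a 10–90% methanol gradient over 6 min and scan range 50–1,000 amu.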

[17] = tested on: HCT-116; test: Antitumor activity against PIK3CA mutant human HCT-116 cells xenografted female Ncr model assessed as body weight loss at 30 mg/kg, ip administered twice a daily for 14 days relative to control; details: time 14 day
[18] = tested on: OVCAR-3; test: Antitumor activity against human OVCAR-3 cells xenografted female Ncr model assessed as T/C at 30 mg/kg, ip administered daily for 15 days relative to control; assay type: functional; details: time 15 day
[19] = Cmax in BALB/C mouse spleen at 2.5 mg/kg, iv by LC-MS/MS analysis; assay type: ADME, organism-based; how it was run: as §1
[20] = Tmax in BALB/C mouse spleen at 2.5 mg/kg, iv by LC-MS/MS analysis; assay type: ADME, organism-based; how it was run: as §1
[21] = tested on: PC-3; test: Antitumor activity against PTEN null human PC-3 cells xenografted male Ncr model assessed as body weight loss at 30 mg/kg, ip administered once a daily for 14 days relative to control; details: time 14 day
[22] = tested on: OVCAR-3; details: Homo sapiens, dose 100.0 mg/kg, route ip, time 750.0 min
[23] = tested on: U-87 MG; details: Homo sapiens, time 24.0 hrs
[24] = Inhibition of recombinant human PI3K in cricetulus griseus CHO cells expressing GFP-tagged AKT1 assessed as translocation to the plasma membrane following IGF-1 stimulation by fluorescence assay; how it was run: as §3
[25] = tested on: OVCAR-3; details: Homo sapiens, dose 100.0 mg/kg, route ip, time 750.0 min; remark: listed apart in the source
[26] = tested on: MDA-MB-468; test: Antitumor activity against PTEN null human MDA-MB-468 cells xenografted female Ncr model assessed as body weight loss at 30 mg/kg, ip administered twice a daily for 14 days relative to control; details: time 14 day
[27] = Half life in BALB/C mouse plasma at 2.5 mg/kg, iv by LC-MS/MS analysis; assay type: ADME, organism-based; how it was run: as §1
[28] = tested on: U-87 MG; details: Homo sapiens, time 4.0 hrs
[29] = tested on: OVCAR-3; details: Homo sapiens, dose 100.0 mg/kg, route ip; remark: listed apart in the source
[30] = Tmax in BALB/C mouse plasma at 50 mg/kg, ip by LC-MS/MS analysis; assay type: ADME, organism-based; details: in vivo; how it was run: as §2
[31] = tested on: MDA-MB-468; test: Antitumor activity against PTEN null human MDA-MB-468 cells xenografted female Ncr model assessed as T/C at 70 mg/kg, ip administered once a daily for 40 days relative to control; assay type: functional; details: time 40 day
[32] = tested on: U-87 MG; test: Inhibition of recombinant PI3K in human U-87MG cells assessed as phosphorylation of AKT at ser473 at 5 times of GI50 concentration within 15 mins treatment by immunoblot analysis; assay type: cell-based
[33] = tested on: Detroit 562; test: Antiproliferative activity against human Detroit 562 cells harboring PI3KCA mutant assessed as cell growth inhibition incubated for 96 hrs by SRB assay; assay type: functional
[34] = tested on: U-87 MG; test: Antiproliferative activity against human U-87MG cells harboring PTEN deletion assessed as cell growth inhibition incubated for 96 hrs by SRB assay; assay type: functional, U-87MG ATCC

Compound: Oc1cccc(-c2nc(N3CCOCC3)c3oc4ncccc4c3n2)c1 [PI-103]
- T/C [1]: 61%
- Tmax [2]: 0 h
- AUC(0-t) [3]: 0.624 µM·h
- inhibition at 0.05 µM [4]: 44%
- Vd [5]: 0.71 L
- GI50 [6]: 930 nM
- T/C [7]: 80.8%
- clearance [8]: 3.17 mL/min
- T/C [9]: 74.7%
- inhibition [10]: Active
- T/C [11]: 85%
- IC50 [12]: 13 nM
- AUC(0-t) [13]: 0.453 µM·h
- T/C [14]: 89.1%
- GI50 [15]: 130 nM
- metabolised at 0.5 h [16]: > 70%
- Body weight loss [17]: <15%
- T/C [18]: 62%
- Cmax [19]: 1360 nM
- Tmax [20]: 4.98 min
- Body weight loss [21]: <15%
- inhibition [22]: Active
- inhibition [23]: Active
- IC50 [24]: 17 nM
- inhibition [25]: Active
- Body weight loss [26]: <15%
- half-life [27]: 42 min
- inhibition [28]: Active
- inhibition [29]: Active
- Tmax [30]: 15 min
- T/C [31]: 47.2%
- inhibition [32]: Active
- GI50 [33]: 360 nM
- GI50 [34]: 180 nM
